In data set [1] the target is T1, CXCR4 (Homo sapiens, UniProt P61073). Particulars: value taken from the literature; cited from earlier work.
Data set [2] in a line: Biodistribution of [68Ga]2 c in OH1 tumor-bearing nude mice. It counts as in vivo. The conditions noted are these: nude, mouse, tumor / muscle, total radioactivity, Tumor/Muscle ratio, Blockade, 1 h p.i. (n=4), in the presence of 50 μg cyclo-(D-Tyr 1-Arg 2-Arg 3-Nal 4-Gly 5), OH1 mice. In outline: (§1)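 Tracer: 68Ga-labeled test compound, given alone or co-injected with 50 μg competitor, in nude mice bearing OH-1 human small-cell lung cancer xenografts. Animals were sampled at 60 and 120 min post-injection. Organ and tumour activity was expressed as %ID g−1, and tumour/muscle ratios were derived.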

For data set [3], the system named is OH-1 human small-cell lung cancer xenografts. The description is as above. It counts as in vivo. In outline:
as §1

Data set [4] shares this test system. Briefly: PET imaging of CXCR4 expression in tumor-bearing nude mice. It counts as in vivo.
Data set [5] deals with T1, CXCR4. It counts as binding. Particulars: Table 1; mean±SD of three experiments except values greater than 100 nM.
Setting [6] is: 1 h p.i. (n=4), in the presence of 50 μg cyclo-(D-Tyr 1-Arg 2-Arg 3-Nal 4-Gly 5), OH1 mice.

Where two headings read alike, the source gives them in different places. Square brackets hold non-standard residues; d marks the D form. Side chains are listed from the residue outwards. Peptide text beside a SMILES is read from it. * marks the point of attachment. DOTA = O=C(O)CN1CCN(CC(=O)O)CCN(CC(=O)*)CCN(CC(=O)O)CC1; 2Nal = N[C@@H](Cc1ccc2ccccc2c1)C(=O)O; dNMeOrn = CN[C@H](CCCN)C(=O)O; 4Amb = NCc1ccc(C(=O)O)cc1

T1 sequence (P61073 whole entry): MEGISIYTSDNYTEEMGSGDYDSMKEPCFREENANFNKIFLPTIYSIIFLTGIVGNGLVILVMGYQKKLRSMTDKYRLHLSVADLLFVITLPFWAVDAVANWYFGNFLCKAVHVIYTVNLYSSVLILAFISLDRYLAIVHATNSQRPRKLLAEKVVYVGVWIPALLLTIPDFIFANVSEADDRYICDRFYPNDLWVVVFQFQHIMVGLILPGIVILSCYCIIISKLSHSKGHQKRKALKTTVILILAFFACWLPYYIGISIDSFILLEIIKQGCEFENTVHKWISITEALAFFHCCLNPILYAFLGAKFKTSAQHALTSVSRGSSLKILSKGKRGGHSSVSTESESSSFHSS

For the compound “cyclo-(-D-Tyr 1-Arg 2-Arg 3-Nal 4-Gly 5) [1 a]”, the IC50 in data set [1] was 4.3 ± 1.2 nM.
Take `CN1C(=O)[C@@H](Cc2ccc(O)cc2)NC(=O)CNC(=O)[C@H](Cc2ccc3ccccc3c2)NC(=O)[C@H](CCCNC(=N)N)NC(=O)[C@H]1CCCNC(=O)c1ccc(CNC(=O)CN2CCN(CC(=O)O)CCN(CC(=O)O)CCN(CC(=O)O)CC2)cc1` [[^68Ga]2 c, metal not drawn] (cyclo([dY][dNMeOrn]([4Amb-DOTA])R[2Nal]G)): in data set [2], the tissue to tissue ratio at 1 h came out at 3.45 ± 1.45. In data set [3] (setting [6]), the “Blockade, Adrenal glands” value is recorded as 0.87±0.32 %ID g^−1; the “Blockade, Blood” value came to 2.50±0.64 %ID g^−1; the “Blockade, Heart” value was found to be 1.38±0.52 %ID g^−1; the “Blockade, Intestine” value is 1.00±0.32 %ID g^−1. In data set [3] (setting [6]), the “Blockade, Kidney” value amounted to 7.19±1.83 %ID g^−1; the “Blockade, Liver” value was 2.27±0.59 %ID g^−1; the “Blockade, Lung” value amounted to 3.25±1.06 %ID g^−1; the “Blockade, Muscle” value was 0.58±0.21 %ID g^−1. In data set [3] (setting [6]), the “Blockade, Pancreas” value came out at 0.75±0.19 %ID g^−1; the “Blockade, Spleen” value worked out at 1.03±0.40 %ID g^−1; the “Blockade, Stomach” value amounted to 1.40±0.30 %ID g^−1; the “Blockade, Tumor” value came to 1.88±0.30 %ID g^−1. Besides, in data set [3] (1 h p.i. (n=8), OH1 mice), the “Biodistribution, Adrenal glands” value amounted to 0.83±0.55 %ID g^−1; the “Biodistribution, Blood” value worked out at 1.08±0.27 %ID g^−1; the “Biodistribution, Heart” value is listed as 0.60±0.16 %ID g^−1; the “Biodistribution, Intestine” value is recorded as 0.45±0.11 %ID g^−1. Besides, in data set [3] (1 h p.i. (n=8), OH1 mice), the “Biodistribution, Kidney” value came to 3.06±0.63 %ID g^−1; the “Biodistribution, Liver” value is listed as 1.85±0.24 %ID g^−1; the “Biodistribution, Lung” value is 1.41±0.26 %ID g^−1; the “Biodistribution, Muscle” value came out at 0.38±0.09 %ID g^−1. Moreover, in data set [3] (1 h p.i. (n=8), OH1 mice), the “Biodistribution, Pancreas” value is reported as 0.30±0.07 %ID g^−1; the “Biodistribution, Spleen” value is given as 0.69±0.09 %ID g^−1; the “Biodistribution, Stomach” value was 0.72±0.26 %ID g^−1; the “Biodistribution, Tumor” value was 6.16±1.16 %ID g^−1. Moreover, the “tumor to organ ratios” value in data set [3] (1 h post-injection) is listed as “High tumor to organ ratios”. Also, in data set [3] (2 h p.i. (n=3), OH1 mice), the “Biodistribution, Adrenal glands” value was 0.50±0.15 %ID g^−1; the “Biodistribution, Blood” value came to 0.58±0.14 %ID g^−1; the “Biodistribution, Heart” value came to 0.29±0.10 %ID g^−1; the “Biodistribution, Intestine” value is listed as 0.36±0.04 %ID g^−1. Also, in data set [3] (2 h p.i. (n=3), OH1 mice), the “Biodistribution, Kidney” value is 2.07±0.46 %ID g^−1; the “Biodistribution, Liver” value amounted to 1.48±0.31 %ID g^−1; the “Biodistribution, Lung” value is given as 2.85±2.69 %ID g^−1; the “Biodistribution, Muscle” value is 0.28±0.17 %ID g^−1. Further, in data set [3] (2 h p.i. (n=3), OH1 mice), the “Biodistribution, Pancreas” value is 0.21±0.02 %ID g^−1; the “Biodistribution, Spleen” value came out at 0.65±0.25 %ID g^−1; the “Biodistribution, Stomach” value came to 0.46±0.12 %ID g^−1; the “Biodistribution, Tumor” value amounted to 4.63±1.54 %ID g^−1. Besides, in data set [4] (co-injection of 50 μg AMD3100 per mouse (data not shown)), the “tumor uptake on co-injection of competitor” value was “significantly reduced”. Also, the “tumor uptake on co-injection of competitor” value in data set [4] (co-injection of 50 μg cyclo-(-D-Tyr 1-Arg 2-Arg 3-Nal 4-Gly 5) per mouse) is “significantly reduced”. Besides, the “accumulation in CXCR4-expressing tumors” value in data set [4] (nude mice bearing OH-1 human small-cell lung cancer xenografts) is on record as “accumulated in high levels”.
As for `CN1C(=O)[C@@H](Cc2ccc(O)cc2)NC(=O)CNC(=O)[C@H](Cc2ccc3ccccc3c2)NC(=O)[C@H](CCCNC(=N)N)NC(=O)[C@H]1CCCNC(=O)c1ccc(CNC(=O)CN2CCN(CC(=O)O)CCN(CC(=O)O)CCN(CC(=O)O)CC2)cc1` [2 b] (cyclo([dY][dNMeOrn]([4Amb-DOTA])R[2Nal]G)), the IC50 in data set [5] came to 44 ± 4 nM.

Broadly, the IC50 is the point on the concentration scale where inhibition reaches its midpoint.

Values taken from paper PMC3229844 (Chemmedchem, 2011).
